Assay outcomes (PubChem BioAssay)
Hits are enriched below; roughly 1.3% of the tested compounds scored in any of these assays.
Arr AP2 block: human beta-arrestin and AP2 interaction inhibition | FITC-arrestin peptide / GST-AP2 beads, flow cytometry; AP2 beta2 appendage carries R879A mutation | inhibition, % at 10 µM | hit rate 0.31% among 340,000;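 active = inhibition above a set limit, near 3 SD of compounds lacking own fluorescence, cut at about 54% in these data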;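 note: plate controls were DMSO wells for no effect and 5 µM unlabelled arrestin peptide for full effect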
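System: GST-AP2 R879A glutathione beads | Also added: FITC-arrestin peptide, 50 nM | Times: 12 min plus 1 h, RT | Signal: Bead flow cytometry, FITC channel | Buffer or medium: PBS with 0.05% Tween 20 and 0.1% BSA | Read-out basis: Percent drop in bead-associated FITC signal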
PLC-beta3 inh: inhibitors of human phospholipase C beta3. Q01970. Purified PLC-beta3, fluorogenic substrate, fluorescence. inhibition, % at 12.2 µM. hit rate 0.18% among 370,000. AID 720704; in the data active = inhibition above about 11%;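 note: 0% = median of compound wells on plate and 100% = full blocker control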
NTR1 agonist: activates human neurotensin receptor 1; P30989; NTR1-U2OS beta-arrestin-GFP spot imaging, agonist mode; activation, % at 20 µM; hit rate 0.17% among 330,000; AID 493036;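 active = activation at or above 40% of the spot to cytoplasm intensity ratio, with at least 20 cells analyzed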;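 note: 0% = DMSO without peptide and 100% = 100 nM NTR1 peptide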
Target sequence (P30989 whole entry, looked up): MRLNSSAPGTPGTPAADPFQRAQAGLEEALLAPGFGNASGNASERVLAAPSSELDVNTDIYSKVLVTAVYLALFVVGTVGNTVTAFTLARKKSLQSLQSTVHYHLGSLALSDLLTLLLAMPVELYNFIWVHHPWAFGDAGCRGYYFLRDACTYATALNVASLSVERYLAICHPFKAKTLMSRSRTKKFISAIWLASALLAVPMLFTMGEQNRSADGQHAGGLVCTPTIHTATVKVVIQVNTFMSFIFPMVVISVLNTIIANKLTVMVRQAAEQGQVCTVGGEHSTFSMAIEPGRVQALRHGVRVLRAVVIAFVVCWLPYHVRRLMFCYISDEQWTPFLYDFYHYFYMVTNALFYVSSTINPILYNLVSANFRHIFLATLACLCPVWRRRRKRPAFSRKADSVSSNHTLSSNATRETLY
PLCg1 inh: inhibitors of human phospholipase C gamma1. P19174. purified PLC-gamma1, fluorogenic substrate, fluorescence. inhibition, % at 12.2 µM. hit rate 0.84% among 370,000; in the data active = inhibition above about 9.5%
Arr AP2 CP1: human beta-arrestin and AP2 interaction inhibition, cherry pick; AID 504908; hit rate 2% among 1,300; GST-AP2 beads, FITC arrestin peptide binding, flow cytometry; GST-fused beta2-adaptin appendage, R879A mutant; shares compounds with Arr AP2 block; inhibition, % at 10 µM;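 active = inhibition above a set limit, roughly 3 SD of non-fluorescent compound noise, cut at about 38% in these data; inactive = inhibition at or below that limit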;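 note: loss of bead fluorescence from 50 nM FITC arrestin peptide bound to appendage; 0% = negative control wells and 100% = excess unlabelled arrestin peptide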
GST-FITC bead: counter-screen for beta-arrestin AP2 inhibitors: GST-GSH bead binding | shares compounds with Arr AP2 block | inhibition, % at 10 µM | GST-fluorescein binding to GSH beads, fluorescence | hit rate 2% among 1,300;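 active = inhibition above 50%, about 3 SD of the inhibition seen with non-fluorescent compounds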;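 note: fluorescein maleimide labelled GST captured on 4 micron glutathione beads; higher means more loss of bead fluorescence from quenching or blocked binding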
* hit, by the source's call; / = no result given; ! = not confirmed by another sample.

SMILES	Arr AP2 block	PLC-beta3 inh	NTR1 agonist	PLCg1 inh	Arr AP2 CP1	GST-FITC bead
CCSc1nnc(-c2sc3nnc(-c4ccccc4)c(-c4ccccc4)c3c2N)o1	73*	-121	3	-97	19	13
CC(C)C(C(=O)Nc1ccc2c(c1)OCCO2)N1C(=O)c2ccccc2C1=O (stereo not drawn)	1	2	-2	5	/	/
Cc1c(C(=O)Nc2ccc(C(=O)O)cc2)cnn1C	58*	-2	-1	2	-6	-1
CCOc1cc(N2CCOCC2)c(OCC)cc1NC(=O)CSc1ccccc1C(=O)O	13	-9	3	5	/	/
COC(=O)C1=C(C)N(Cc2ccccc2C(F)(F)F)C(=NCc2ccc(OC)cc2)NC1c1cccc(F)c1 (stereo not drawn)	/	1	/	0	/	/
CCCc1cc(=O)[nH]c(SCC(=O)c2c[nH]c3ccccc23)n1	54*	-4	0	-7	4	4
Cc1cc2nc(-c3ccc(NC(=O)C(C)C)cc3)oc2cc1C	60*	-58	1	-45	-10	0
O=C(C1CCCC1)N1CCCC(Nc2ccc(F)cc2)C1 (stereo not drawn)	-2	-4	-1	-1	/	/
Cc1ccccc1C(=O)Nc1nnc(-c2cccnc2)o1	60*	-4	-1	1	2	-3
COC(=O)C1CN(Cc2ccc(OC)cc2)CCS(=O)(=O)N1Cc1ccc(OC)cc1 (stereo not drawn)	/	-5	/	-3	/	/
O=C(c1ccco1)N1CCN=C1SCc1c(F)cccc1Cl	-7	-2	-1	0	/	/
COC(=O)C1=C(NC(=O)COc2ccc(Cl)cc2Cl)CCS1	67*	3	9	3	-1	2
CC1CCCN(C2(O)C(=O)Nc3ccc(Cl)cc32)C1 (stereo not drawn)	57*	-6	-1	2	12	-1
CN(Cc1nccs1)C(=O)C1CCC(=O)N(CCCc2ccccc2)C1 (stereo not drawn)	57*	-10	0	-1	-3	-2
COc1ccc(S[C@]2(C(=O)N(C)C)CC(=O)N[C@@H]2c2ccc(OC)cc2)cc1	/	-1	/	-4	/	/
Cc1ccc(S(=O)(=O)NCc2ccccc2)cc1	56*	-7	-1	-2	-4	-5
COC(=O)c1cc2c(c3c4ccccc4n(S(=O)(=O)c4cccc(C)c4)c13)C(=O)N(C)C2	/	-17	/	-13	/	/
NC(=O)[C@@H]1CCCN1C(=O)[C@H](CCc1ccccc1)NC(=O)[C@H]1O[C@@H](n2cnc3c(N)ncnc32)[C@H](O)[C@@H]1O	/	2	/	2	/	/
CN(CCO)c1ccc2c(c1)Oc1ccccc1CN(Cc1cn(Cc3ccc(F)cc3)nn1)S2(=O)=O	/	0	/	-1	/	/
c1ccc2c(c1)c1ccccc1n2CN1CCOCC1	83*	0	2	0	-1	-9
O=C(NNc1cccc(Cl)n1)c1ccccc1CC[N+](=O)[O-]	55*	3	2	1	4	-7
O[C@H](COc1ccc(Cl)cc1)CN1CCC(C(O)(c2ccccc2)c2ccccc2)CC1	/	0	/	1	/	/
O=C(NCc1ccco1)C1CCCN(c2ncccn2)C1 (stereo not drawn)	/	-9	/	-9	/	/
CC1(C)N=C(N)N=C(N)N1c1ccccc1	-6	6	1	2	/	/
CN(C)S(=O)(=O)c1cc(NC(=O)COC(=O)C2CSC3(C)CCC(=O)N23)ccc1Cl (stereo not drawn)	8	0	0	2	-5	-10
SMILES	Arr AP2 block	PLC-beta3 inh	NTR1 agonist	PLCg1 inh	Arr AP2 CP1	GST-FITC bead
Cc1cccc(NC(=O)c2cccc(S(=O)(=O)Nc3ccccc3C(=O)O)c2)c1	58*	-7	-1	1	-8	-7
C[C@@H]1CCN(C2CC2)S(=O)(=O)c2c(cccc2N2CCC[C@H]2C)O1	/	-11	/	-6	/	/
COc1ccc(C2C(=O)c3ccccc3C2=O)cc1OC	61*	-4	-1	-1	6	-4
N#Cc1cc(C(=O)c2ccccc2OCC(=O)Nc2ccccc2)cn(C2CCCCC2)c1=O	108*	1	-1	0	72*	191*
Cc1ccc(-c2cc(C(F)(F)F)n3ncc(C(=O)N4CCCc5ccccc54)c3n2)cc1	-6	3	8	-1	49*!	56*!
O=C(C1CCC1)N1CCc2cc(S(=O)(=O)C3CCN(Cc4ccc(F)cc4)CC3)ccc21	/	1	/	0	/	/
C=CCN(Cc1ccc(OC)cc1OC)C(C#CCCCC)c1ccccc1 (stereo not drawn)	/	4	/	-1	/	/
CCc1ccc(NC(=O)COc2ccc3c(c2)OCO3)cc1	14	-9	4	-1	/	/
C[C@@H]1CN(c2ccc(N3CCNC[C@H]3C)cc2C#N)CCN1Cc1ccccc1	/	-95	/	-74	/	/
O=C(CCNC(=O)c1ccc([N+](=O)[O-])cc1)Nc1ccc(F)cc1	-2	-5	0	0	/	/
CN(C)S(=O)(=O)c1ccc(NC(=O)C2CCCN(C(=O)c3ccc(Cl)cc3)C2)cc1 (stereo not drawn)	56*	4	2	2	-2	-5
CN(C)c1ccc(C=NNc2nc3c([nH]2)c(=O)n(C)c(=O)n3C)cc1	17	-21	/	-11	/	/
CCNc1nc(Oc2ccc(=O)n(-c3ccccc3)n2)nc(N2CCOCC2)n1	7	2	-2	4	/	/
C=CCn1c(Cc2cccs2)nnc1SCC(=O)Nc1ccc2c(c1)OCO2	/	2	/	1	/	/
COC(=O)c1cc(-c2ccc(C)c3ccccc23)c(=O)n2c1CCC2	/	-13	/	-7	/	/
N#Cc1sc2nc(-c3cccs3)cc(-c3ccc(Cl)cc3)c2c1N	61*	-240	12	-149	-11	9
Cc1no[n+]([O-])c1COc1cccc(/C=C2\N=C(c3ccccc3)OC2=O)c1	68*	3	1	-3	4	-7
CCOC(=O)[C@@]12CN(C(=O)OC(C)(C)C)CC=C1N(Cc1ccc(OC)cc1)C(=O)[C@H]2CC(=O)NCc1ccccc1	/	0	/	-2	/	/
Cn1ccnc1SCc1cn2ccccc2n1	83*	2	-1	3	3	5
O=C(CN1C(=O)COc2ccc(Cl)cc21)N1CCCCC1	55*	-11	0	-1	2	-6
CN(C(=O)c1ccc(NC(=O)Cc2cccc(NC(=O)C3CCN(C(=O)CCc4ccccc4)CC3)c2)cc1)C1CC1	/	1	/	3	/	/
CN1CCN(c2ccc(-c3csc(N4CCC(C(N)=O)CC4)n3)cc2)CC1	/	-13	/	-12	/	/
Cc1cc(NC(=O)/C=C/c2ccccc2Cl)n(-c2nc3ccccc3[nH]2)n1	101*	4	7	3	-4	-5
